Data published in ChEMBL document CHEMBL1156724, “Synthesis of triazole-oxazolidinones via a one-pot reaction and evaluation of their antimicrobial activity” (2008).
Values after ≈ are worked out from the molar mass of the structure shown. Active and inactive are the calls of the source. The calls are words filed in the database; no cut-off is given here.

What was measured:
Type in all cases: functional
Bacillus subtilis [1] = test: Antibacterial activity against Bacillus subtilis ATCC 6633 assessed as zone of inhibition diameter at 1 mg/mL after 24 hrs by Kirby-Bauer disk diffusion assay; settings: ATCC 6633, 24 h, read-out: IZ
Summary of the method: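 Kirby–Bauer disk diffusion on nutrient agar, inoculum grown in Mueller–Hinton broth about 24 h at 37 °C, 180 rpm. 10 µL of 1 mg/mL compound in DMSO applied to 6 mm paper disks. Vancomycin (1 mg/mL in water) positive control, DMSO negative control. Plates incubated 24 h at 37 °C. Inhibition zone diameter measured.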

Enterococcus faecalis [2] = test: Antibacterial activity against Enterococcus faecalis ATCC 29212 assessed as zone of inhibition diameter at 1 mg/mL after 24 hrs by Kirby-Bauer disk diffusion assay
Summary of the method: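 Inoculum grown in Mueller–Hinton broth ~24 h at 37 °C, 180 rpm, then plated on nutrient agar. Kirby–Bauer disk method: 10 µL of 1 mg/mL solution in DMSO applied to 6 mm sterile paper disk; vancomycin (1 mg/mL in water) positive control, DMSO negative control. Plates incubated 24 h at 37 °C; inhibition zone diameter measured.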

Bacillus subtilis [3] = test: Antibacterial activity against Bacillus subtilis ATCC 6633 after 24 hrs visualized by MTT analyzed by broth microdilution assay; settings: ATCC 6633, 24 h
Enterococcus faecalis [4] = test: Antibacterial activity against Enterococcus faecalis ATCC 29212 after 24 hrs visualized by MTT analyzed by broth microdilution assay; settings: ATCC 29212, 24 h
[5] = tested on: Mycolicibacterium smegmatis; test: Antibacterial activity against Mycobacterium smegmatis ATCC 14468 assessed as zone of inhibition diameter at 1 mg/mL after 48 hrs by Kirby-Bauer disk diffusion assay; settings: ATCC 14468, 48 h, read-out: IZ
Summary of the method: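 Kirby–Bauer disk diffusion on Middlebrook 7H10 agar with 0.5% glycerol and OADC. Inoculum grown in 7H9 with 0.2% glycerol and ADC about 24 h at 37 °C, 180 rpm. 10 µL of 1 mg/mL compound in DMSO applied to 6 mm disks. INH (1 mg/mL in DMSO) positive control, DMSO negative control. Plates incubated 48 h at 37 °C. Inhibition zone diameter measured.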

[6] = tested on: Mycolicibacterium smegmatis; test: Antibacterial activity against Mycobacterium smegmatis ATCC 14468 after 48 hrs visualized by MTT […]; settings: ATCC 14468, 48 h

Structure (SMILES) | zone of inhibition at 1000 µg/mL (Bacillus subtilis [1]) | zone of inhibition at 1000 µg/mL (Enterococcus faecalis [2]; ATCC 29212, 24 h, read-out: IZ) | MIC (Bacillus subtilis [3]) | MIC (Enterococcus faecalis [4]) | zone of inhibition at 1000 µg/mL [5] | MIC [6] | Activity (Enterococcus faecalis [2])
CN[C@H](CC(C)C)C(=O)N[C@H]1C(=O)N[C@@H](CC(N)=O)C(=O)N[C@H]2C(=O)N[C@H]3C(=O)N[C@H](C(=O)N[C@H](C(=O)O)c4cc(O)cc(O)c4-c4cc3ccc4O)[C@H](O)c3ccc(c(Cl)c3)Oc3cc2cc(c3O[C@@H]2O[C@H](CO)[C@@H](O)[C@H](O)[C@H]2O[C@H]2C[C@](C)(N)[C@H](O)[C@H](C)O2)Oc2ccc(cc2Cl)[C@H]1O [VANCOMYCIN] | 15 mm | 14 mm | 0.5 mg/L (≈ 0.345 µM) | 1 mg/L (≈ 0.69 µM) |  |  | 
NNC(=O)c1ccncc1 [ISONIAZID] |  |  |  |  | 17 mm | 4 mg/L (≈ 29.2 µM) | 
CC(=O)c1ccc(N2CC(Cn3cc(CCO)nn3)OC2=O)cc1 (stereo not drawn) | 17 mm |  | > 32 mg/L | > 32 mg/L | 15 mm | 16 mg/L (≈ 48.4 µM) | inactive
CC(=O)c1ccc(N2CC(Cn3ccnn3)OC2=O)cc1 (stereo not drawn) | 26 mm |  | 4 mg/L (≈ 14 µM) | 16 mg/L (≈ 55.9 µM) | 25 mm | 1 mg/L (≈ 3.49 µM) | inactive
